An excerpt weighted towards active compounds, which were near 2.3% of everything screened.
ABHD4 inh – inhibitors of mouse ABHD4; 370,000 compounds, 0.54% hits; purified mABHD4, FP-Rh probe fluorescence polarization; inhibition, % at 8.92 µM;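 active means inhibition exceeding the mean over every tested compound plus 3 SD, cut at about 30% in these data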;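 further: 0% = plate median of compound wells and 100% = S159A mutant with DMSO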
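Assay system: Wild-type mouse ABHD4 protein | Medium: HEPES pH 7.0 buffer, 150 mM NaCl, 0.01% Pluronic F-127 | Incubation: Enzyme–compound pre-incubation 45 min, then probe 60 min, both 25 °C | Technique: Fluorescence polarization with parallel and perpendicular emission, 525/598 nm | Evaluation: % inhibition of FP-Rh probe binding versus controls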
SIAE inh – human SIAE inhibition, primary screen. Q9HAT2. SIAE FP-Rh probe binding, fluorescence polarization. inhibition, % at 9.66 µM. 370,000 compounds, 0.69% hits;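 active means inhibition above a cutoff: mean of compounds within the control limits plus 3 SD of those, cut at about 17% in these data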;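 further: 0% = plate median of compound wells and 100% = probe without SIAE protein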
pPAFAH inh – pPAFAH (human) enzyme inhibition; Q13093; recombinant pPAFAH, FP-rhodamine probe fluorescence polarization; inhibition, % at 3.39 µM; 330,000 compounds, 1.5% hits; AID 463082;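 active means inhibition above the mean inhibition across the screen plus 3 SD, cut at about 25% in these data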;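 further: inhibitors block binding of the rhodamine activity-based probe so polarization drops; 0% = enzyme with DMSO and 100% = wells lacking pPAFAH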
TCR-CD3 inh – blocks the human TCR-CD3 interaction | 360,000 compounds, 0.37% hits | inhibition, % at 9.4 µM | TAMRA-labeled TCR probe fluorescence, biochemical; in the data active means inhibition above about 19%;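 further: recombinant mutant TCR 2C K166C tagged with TAMRA read by polarization; 0% = receptor in buffer alone and 100% = receptor with positive control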
HTRA1 inhibitor – HTRA1 (human) protease inhibition; recombinant HTRA1, FP-rhodamine activity-based probe, fluorescence polarization; Q92743; inhibition, % at 5.96 µM; 340,000 compounds, 0.5% hits; in the data active means inhibition above about 36%;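 further: 0% = enzyme with DMSO and 100% = wells lacking enzyme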
Target sequence (Q92743 whole entry, looked up): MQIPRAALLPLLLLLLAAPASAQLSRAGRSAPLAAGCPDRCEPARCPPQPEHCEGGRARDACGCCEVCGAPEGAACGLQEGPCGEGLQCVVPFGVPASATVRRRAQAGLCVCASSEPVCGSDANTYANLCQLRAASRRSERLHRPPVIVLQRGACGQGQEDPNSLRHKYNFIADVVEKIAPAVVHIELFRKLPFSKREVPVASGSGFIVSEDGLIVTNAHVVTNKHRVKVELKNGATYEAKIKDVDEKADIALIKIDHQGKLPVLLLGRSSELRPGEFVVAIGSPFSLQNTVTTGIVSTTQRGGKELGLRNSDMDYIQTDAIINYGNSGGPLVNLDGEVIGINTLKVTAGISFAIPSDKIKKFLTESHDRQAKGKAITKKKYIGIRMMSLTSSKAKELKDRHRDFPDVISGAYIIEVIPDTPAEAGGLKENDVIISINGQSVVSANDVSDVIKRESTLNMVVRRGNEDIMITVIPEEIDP
HTRA1 conf – confirmation of human HTRA1 inhibitors; AID 540248; 1,600 compounds, 66% hits; recombinant HTRA1, FP-rhodamine activity-based probe, fluorescence polarization; shares compounds with HTRA1 inhibitor; inhibition, % at 5.96 µM;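 active means mean inhibition over three repeats above a set limit taken from the earlier primary screen, cut at about 37% in these data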;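 further: 0% = HTRA1 with DMSO and 100% = wells lacking HTRA1; inhibitors block probe binding so polarization drops and inhibition rises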
An asterisk follows results filed as active; · = no result shown.

SMILES	ABHD4 inh	SIAE inh	pPAFAH inh	TCR-CD3 inh	HTRA1 inhibitor	HTRA1 conf
COc1ccc(OC)c(/C=N/NC(=O)C(=O)N2CCCCCC2)c1	1	-8	5	-10	42*	-2
Oc1ccc(/C=N/NC(=S)Nc2cccnc2)c(O)c1	18	6	-4	14	14	·
O=C(COc1ccc(S(=O)(=O)N2CCCCC2)cc1Cl)N1CCCC1	7	1	0	-6	-1	·
CCCNS(=O)(=O)c1ccc(OCC(=O)N2CCCC2)cc1	-5	0	8	0	4	·
Clc1ccc2nc(-c3ccccn3)c(Nc3ccc4c(c3)OCO4)n2c1	6	7	27*	7	58*	60*
COC(=O)[C@]12CCCCC=C1N(Cc1ccc(OC)cc1)C(=O)[C@@H]2CC(=O)NCCC(C)C	-2	2	·	·	·	·
O=C(CCc1ccccc1)N[C@H]1[C@H](OCc2ccccc2)CCC[C@@]12C(=O)N(Cc1ccccc1)c1ccc(-c3cnccn3)cc12	-16	-13	·	·	·	·
O[C@@H](Cc1ccccc1)[C@@H](/C=C/c1ccccc1)NCCc1ccccc1	19	2	·	-4	·	·
COc1cccc(C(=O)NCCN2C(=O)C3C4C=CC(C4)C3C2=O)c1 (stereo not drawn)	-2	6	·	·	·	·
CC(C)c1nc(N(C)S(C)(=O)=O)nc(-c2ccc(F)cc2)c1/C=C/[C@H](O)C[C@@H](O)CC(=O)O	9	-3	·	·	·	·
CCCCn1c(/C=N/Nc2nc3ccccc3[nH]2)nc2ccccc21	24	7	11	5	41*	59*
Cc1c2cc[n+](CCN3CCCCC3)cc2c(C)c2c1[nH]c1ccc(O)cc12	·	·	·	·	41*	55*
CC(C)(C)c1ccc(O)c(O)c1	25	-2	4	6	38*	60*
CN1CCCN(S(=O)(=O)c2ccc3c(c2)n(C)c(=O)c(=O)n3C)CC1	0	2	·	·	·	·
O=[N+]([O-])c1cc(Cl)c2cccnc2c1O	10	0	7	-1	43*	52*
O=C(/C(=N/N=C/c1ccc(O)c(O)c1)c1ccccc1)c1ccccc1	16	-20	30*	7	41*	78*
Cc1ccc(Nc2c(-c3ccccn3)nc3cccc(C)n23)cc1	-1	-1	11	-8	62*	67*
CN(CC(=O)Nc1ccccc1Br)C(=O)c1cc([N+](=O)[O-])ccc1N1CCOCC1	-5	-15	2	-2	92*	-2
Oc1c(I)cc(Cl)c2cccnc12	27	17	31*	9	54*	87*
O=[N+]([O-])c1ccc(/C=N/Nc2ccc3ccccc3c2)o1	0	8	7	-61	37*	16
CCOc1ccc(S(=O)(=O)Nc2ccc(C(=O)NCCCN3CCOCC3)cc2)cc1	0	-1	6	5	7	·
CCOC(=O)c1c(C)oc2c(CC(=O)c3ccccc3)c(Cl)c(O)c(O)c12	26	8	18	-6	46*	4
COCC(=O)N[C@H]1CC[C@@H](CC(=O)NCc2ccccc2OC)O[C@@H]1CO	-4	-7	·	0	·	·
COc1ccc(-c2noc(C3CCCN(C(=O)Nc4ccc5c(c4)OCO5)C3)n2)cc1 (stereo not drawn)	1	2	·	·	·	·
Cc1ccc2nc(-c3ccc(NS(=O)(=O)c4c(C)n(C)c(=O)n(C)c4=O)cc3)sc2c1	-12	-32	4	1	-26	·
SMILES	ABHD4 inh	SIAE inh	pPAFAH inh	TCR-CD3 inh	HTRA1 inhibitor	HTRA1 conf
O=C(NC1CCCC1)N[C@@H]1CC[C@@H](CC(=O)N2CCOCC2)O[C@@H]1CO	3	0	·	2	·	·
c1ccc(-c2ccc3c(n2)CCCN3Cc2ccccn2)cc1	4	6	·	2	·	·
O=C(CNCc1ccccc1[N+](=O)[O-])N1CCC2(CC1)OCCO2	-1	4	·	·	·	·
CC(C)(C)Cc1c(-c2cccc(Cl)c2)nc2ccc(Br)cn12	4	2	·	2	·	·
CCOc1ccc(S(=O)(=O)Nc2ccc(C(=O)NNC(=O)c3ccncc3)cc2)cc1	-1	-2	7	-1	4	·
O=C(O)c1ccc(-c2nc(-c3ccccc3)c(-c3cccs3)[nH]2)cc1	0	-3	13	8	-2	·
CC1(C(=O)NCc2ccccc2)CSCC(=O)N1Cc1cccs1 (stereo not drawn)	-8	1	·	-2	·	·
Oc1c(CN2CCCCC2)cc(Br)c2cccnc12	21	12	12	1	71*	72*
CCC[C@H]1OC(=O)[C@@H]2CCCN2C(=O)[C@H]([C@H](C)Cc2ccccc2)NC(=O)[C@@H]2CCCN2C(=O)[C@@H]2CCCN2C(=O)[C@H](C(C)C)OC(=O)[C@@H]2CCCN2C(=O)[C@H](C(C)C)NC(=O)C1(C)C	-3	3	·	·	·	·
Oc1c(C(c2ccccn2)N2CCCCC2)cc(Cl)c2cccnc12 (stereo not drawn)	6	4	5	-1	53*	55*
CN(C)c1ccc(N/C=C/C(=O)c2ccc(F)cc2)cc1	·	·	31*	·	53*	2
Cc1nnc(-c2ccccc2)c(=O)n1/N=C/c1c(O)ccc2ccccc12	9	15	3	5	37*	35
CN1CCN(C(c2ccc(Cl)cc2)c2cc(Cl)c3cccnc3c2O)CC1 (stereo not drawn)	-1	-4	7	-9	43*	87*
Cc1ccc(C)c(SCC(=O)NCc2ccco2)c1	5	4	-4	-5	1	·
COc1cc(/C=N/Nc2ccc(Cl)cc2)ccc1OC(=O)c1cccs1	1	10	-7	1	47*	68*
CC1(OC(=O)C2CCCC2)C(=O)C=C2C=C(c3ccsc3)N(CCCCO)C=C2C1=O (stereo not drawn)	11	8	4	-1	9	·
Cc1cc(C)cc(OCC(C)CN2CCC(C(O)(c3ccccc3)c3ccccc3)CC2)c1 (stereo not drawn)	13	-4	·	·	·	·
CC(C)(C)n1cnc2cc(NCc3ccccc3O)ccc21	12	3	2	2	46*	17
Nc1ccc(C(=O)N/N=C/c2cn(Cc3ccccc3)c3ccccc23)cc1	12	14	·	1	3	·
O=C(CN1CCN(S(=O)(=O)c2ccc(Br)cc2)CC1)c1ccc(O)c(O)c1	18	8	11	9	37*	39*
O=C(NC(c1ccc(Cl)cc1)c1cc(Cl)c2cccnc2c1O)c1cccnc1 (stereo not drawn)	0	1	22	-5	60*	52*
Oc1cc(Nc2ccncc2)cc2cccnc12	-3	4	6	5	43*	37*
Cc1cccc(NC(=S)N/N=C/c2ccc([N+](=O)[O-])s2)c1	-3	10	19	-9	60*	67*
Cc1nn(-c2ccc(F)cc2)c2nc(N)c(C#N)c(-c3ccc(O)c(O)c3)c12	-17	-14	·	12	59*	62*
Cc1ccsc1C=Nc1ccc(O)cc1	·	·	22	·	51*	15
CC(C)C1N=C2c3ccccc3N=C(SCC(=O)NCCc3ccc(S(N)(=O)=O)cc3)N2C1=O (stereo not drawn)	0	4	1	-1	7	·

Compound activity deposited in PubChem by The Scripps Research Institute Molecular Screening Center.
